Source: ChEMBL document CHEMBL1268908, “Design, synthesis, radiolabeling, and in vivo evaluation of carbon-11 labeled N-[2-[4-(3-cyanopyridin-2-yl)piperazin-1-yl]ethyl]-3-methoxybenzamide, a potential positron emission tomography tracer for the dopamine D(4) receptors” (J Med Chem, 2010)

Columns and labels:
[1] = Biodistribution in rhesus monkey cingulate cortex at 150.3 MBq, iv after 1.25 mins; type: ADME, organism-based, Macaca mulatta; conditions: in vivo, 75 s
In short: (§1)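 Male rhesus monkey under ketamine (10 mg/kg im) with head fixation. After a 20 min 68Ge-68Ga transmission scan, the [11C]-labelled tracer in saline (pH 7.4) was injected iv, at 2.9 TBq/μmol specific radioactivity at injection. A dynamic 3D PET scan followed over 90 min (6×0.5, 7×1, 20×2, 8×5 min frames). Regions were defined on T1-weighted 1.5 T MRI, and uptake is given as %ID/mL.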

Striatum [2] = test: Biodistribution in rhesus monkey striatum at 150.3 MBq, iv after 2.25 mins; type: ADME, organism-based, Macaca mulatta; conditions: in vivo, 135 s
[3] = Biodistribution in rhesus monkey cingulate cortex at 150.3 MBq, iv after 3.5 mins; type: ADME, organism-based, Macaca mulatta; conditions: in vivo; in short: as §1
Hippocampus [4] = test: Biodistribution in rhesus monkey hippocampus at 150.3 MBq, iv after 4.5 mins; type: ADME, organism-based, Macaca mulatta; conditions: in vivo, 0.075 h
In short: (§2)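 Male rhesus monkey under ketamine 10 mg/kg im, head fixed; 20 min 68Ge-68Ga transmission scan, then 90 min dynamic 3D PET (6×0.5, 7×1, 20×2, 8×5 min frames) after iv [11C]-labelled tracer in saline, specific radioactivity about 2.9 TBq/μmol at injection. Regions defined on T1-weighted MRI; uptake expressed as % injected dose per mL.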

[5] = Biodistribution in rhesus monkey occipital lobe at 150.3 MBq, iv after 4.5 mins; type: ADME, organism-based, Macaca mulatta; conditions: in vivo, 0.075 h; in short: as §2
[6] = Biodistribution in rhesus monkey occipital lobe at 150.3 MBq, iv after 5.5 mins; type: ADME, organism-based, Macaca mulatta; conditions: in vivo
[7] = Biodistribution in rhesus monkey retina at 150.3 MBq, iv after 6.5 mins; type: ADME, organism-based, Macaca mulatta; conditions: in vivo
[8] = Biodistribution in rhesus monkey occipital lobe at 150.3 MBq, iv after 9.5 mins; type: ADME, organism-based, Macaca mulatta; conditions: in vivo
[9] = Biodistribution in rhesus monkey cingulate cortex at 150.3 MBq, iv after 11 mins; type: ADME, organism-based, Macaca mulatta; conditions: in vivo; in short: as §1
[10] = Biodistribution in rhesus monkey cingulate cortex at 150.3 MBq, iv after 15 mins; type: ADME, organism-based, Macaca mulatta; conditions: in vivo, 0.25 h; in short: as §1
[11] = Biodistribution in rhesus monkey retina at 150.3 MBq, iv after 15 mins; type: ADME, organism-based, Macaca mulatta; conditions: in vivo, 0.25 h
[12] = Biodistribution in rhesus monkey entorhinal cortex at 170.3 MBq, iv after 17 mins; type: ADME, organism-based, Macaca mulatta; conditions: in vivo, in the assay text read “150.3 MBq” for “170.3 MBq”
In short: (§3)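 Single male rhesus monkey anesthetized with ketamine 10 mg/kg im, head fixed. Attenuation correction by 20 min 68Ge-68Ga transmission scan. [11C]-tracer in saline (pH 7.4) given iv, specific radioactivity 2.9 TBq/μmol at injection. Dynamic 3D PET emission scan over 90 min in frames of 0.5 to 5 min. MRI T1 images used to define VOIs. Uptake expressed as […].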

Striatum [13] = test: Biodistribution in rhesus monkey striatum at 150.3 MBq, iv after 19 mins; type: ADME, organism-based, Macaca mulatta; conditions: in vivo
Hippocampus [14] = test: Biodistribution in rhesus monkey hippocampus at 150.3 MBq, iv after 21 mins; type: ADME, organism-based, Macaca mulatta; conditions: in vivo, 0.35 h; in short: as §3
[15] = Biodistribution in rhesus monkey entorhinal cortex at 150.3 MBq, iv after 21 mins; type: ADME, organism-based, Macaca mulatta; conditions: in vivo, 0.35 h; in short: as §3
[16] = Biodistribution in rhesus monkey cerebellum at 150.3 MBq, iv after 23 mins; type: ADME, organism-based, Macaca mulatta; conditions: in vivo; in short: as §1
[17] = Biodistribution in rhesus monkey entorhinal cortex at 150.3 MBq, iv after 25 mins; type: ADME, organism-based, Macaca mulatta; conditions: in vivo; in short: as §3
Striatum [18] = test: Biodistribution in rhesus monkey striatum at 150.3 MBq, iv after 25 mins; type: ADME, organism-based, Macaca mulatta; conditions: in vivo
[19] = Biodistribution in rhesus monkey retina at 150.3 MBq, iv after 25 mins; type: ADME, organism-based, Macaca mulatta; conditions: in vivo
[20] = Biodistribution in rhesus monkey cingulate cortex at 150.3 MBq, iv after 27 mins; type: ADME, organism-based, Macaca mulatta; conditions: in vivo, 0.45 h; in short: as §1
[21] = Biodistribution in rhesus monkey occipital lobe at 150.3 MBq, iv after 27 mins; type: ADME, organism-based, Macaca mulatta; conditions: in vivo, 0.45 h; in short: as §2
Hippocampus [22] = test: Biodistribution in rhesus monkey hippocampus at 150.3 MBq, iv after 29 mins; type: ADME, organism-based, Macaca mulatta; conditions: in vivo; in short: as §2
[23] = Biodistribution in rhesus monkey occipital lobe at 150.3 MBq, iv after 29 mins; type: ADME, organism-based, Macaca mulatta; conditions: in vivo; in short: as §2
Hippocampus [24] = test: Biodistribution in rhesus monkey hippocampus at 150.3 MBq, iv after 35 mins; type: ADME, organism-based, Macaca mulatta; conditions: in vivo; in short: as §2
[25] = Biodistribution in rhesus monkey entorhinal cortex at 150.3 MBq, iv after 35 mins; type: ADME, organism-based, Macaca mulatta; conditions: in vivo; in short: as §3
[26] = Biodistribution in rhesus monkey cerebellum at 150.3 MBq, iv after 35 mins; type: ADME, organism-based, Macaca mulatta; conditions: in vivo; in short: as §1
[27] = Biodistribution in rhesus monkey retina at 150.3 MBq, iv after 37 mins; type: ADME, organism-based, Macaca mulatta; conditions: in vivo
Hippocampus [28] = test: Biodistribution in rhesus monkey hippocampus at 150.3 MBq, iv after 39 mins; type: ADME, organism-based, Macaca mulatta; conditions: in vivo, 0.65 h; in short: as §2
[29] = Biodistribution in rhesus monkey cingulate cortex at 150.3 MBq, iv after 39 mins; type: ADME, organism-based, Macaca mulatta; conditions: in vivo, 0.65 h; in short: as §1
Hippocampus [30] = test: Biodistribution in rhesus monkey hippocampus at 150.3 MBq, iv after 41 mins; type: ADME, organism-based, Macaca mulatta; conditions: in vivo; in short: as §2
Striatum [31] = test: Biodistribution in rhesus monkey striatum at 150.3 MBq, iv after 43 mins; type: ADME, organism-based, Macaca mulatta; conditions: in vivo
Hippocampus [32] = test: Biodistribution in rhesus monkey hippocampus at 150.3 MBq, iv after 45 mins; type: ADME, organism-based, Macaca mulatta; conditions: in vivo, 0.75 h; in short: as §2
[33] = Biodistribution in rhesus monkey retina at 150.3 MBq, iv after 47 mins; type: ADME, organism-based, Macaca mulatta; conditions: in vivo
[34] = Biodistribution in rhesus monkey cingulate cortex at 150.3 MBq, iv after 49 mins; type: ADME, organism-based, Macaca mulatta; conditions: in vivo; in short: as §3
[35] = Biodistribution in rhesus monkey cerebellum at 150.3 MBq, iv after 49 mins; type: ADME, organism-based, Macaca mulatta; conditions: in vivo; in short: as §1
[36] = Biodistribution in rhesus monkey occipital lobe at 150.3 MBq, iv after 49 mins; type: ADME, organism-based, Macaca mulatta; conditions: in vivo
In short: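 A male rhesus monkey was anaesthetised with ketamine 10 mg/kg im and placed in a head fixation device. A 20 min 68Ge-68Ga transmission scan was run for attenuation correction. Radiotracer in saline (pH 7.4) was given iv, about 52 pmol (18 ng), at 2.9 TBq/μmol at injection. A dynamic 3D PET scan followed for 90 min. Regional VOIs were defined on a T1-weighted MRI, with uptake expressed as %ID/mL.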

[37] = Biodistribution in rhesus monkey cerebellum at 150.3 MBq, iv after 62.5 mins; type: ADME, organism-based, Macaca mulatta; conditions: in vivo; in short: as §1
[38] = Biodistribution in rhesus monkey entorhinal cortex at 150.3 MBq, iv after 67.5 mins; type: ADME, organism-based, Macaca mulatta; conditions: in vivo, 1.125 h; in short: as §3
Striatum [39] = test: Biodistribution in rhesus monkey striatum at 150.3 MBq, iv after 67.5 mins; type: ADME, organism-based, Macaca mulatta; conditions: in vivo, 1.125 h
Hippocampus [40] = test: Biodistribution in rhesus monkey hippocampus at 150.3 MBq, iv after 87.5 mins; type: ADME, organism-based, Macaca mulatta; conditions: in vivo; in short: as §2
Striatum [41] = test: Biodistribution in rhesus monkey striatum at 150.3 MBq, iv after 8.5 mins; type: ADME, organism-based, Macaca mulatta; conditions: in vivo
[42] = Biodistribution in rhesus monkey retina at 150.3 MBq, iv after 52.5 mins; type: ADME, organism-based, Macaca mulatta; conditions: in vivo, 0.875 h
Striatum [43] = test: Biodistribution in rhesus monkey striatum at 150.3 MBq, iv after 72.5 mins; type: ADME, organism-based, Macaca mulatta; conditions: in vivo
[44] = Biodistribution in rhesus monkey cerebellum at 150.3 MBq, iv after 72.5 mins; type: ADME, organism-based, Macaca mulatta; conditions: in vivo; in short: as §1
Striatum [45] = test: Biodistribution in rhesus monkey striatum at 150.3 MBq, iv after 17 mins; conditions: in vivo

[11CH3]Oc1cccc(C(=O)NCCN2CCN(c3ncccc3C#N)CC2)c1
Drug uptake [1]: 60.79 kBq/ml
Drug uptake (Striatum [2]): 51.53 kBq/ml
Drug uptake [3]: 42.88 kBq/ml
Drug uptake (Hippocampus [4]): 41.63 kBq/ml
Drug uptake [5]: 33.71 kBq/ml
Drug uptake [6]: 32.15 kBq/ml
Drug uptake [7]: 44.54 kBq/ml
Drug uptake [8]: 25.01 kBq/ml
Drug uptake [9]: 25.93 kBq/ml
Drug uptake [10]: 20.1 kBq/ml
Drug uptake [11]: 50.94 kBq/ml
Drug uptake [12]: 20.28 kBq/ml
Drug uptake (Striatum [13]): 20.01 kBq/ml
Drug uptake (Hippocampus [14]): 17.71 kBq/ml
Drug uptake [15]: 19.46 kBq/ml
Drug uptake [16]: 16.31 kBq/ml
Drug uptake [17]: 17.3 kBq/ml
Drug uptake (Striatum [18]): 17.99 kBq/ml
Drug uptake [19]: 56.02 kBq/ml
Drug uptake [20]: 15.6843 kBq/ml
Drug uptake [21]: 14.42 kBq/ml
Drug uptake (Hippocampus [22]): 16.7 kBq/ml
Drug uptake [23]: 13.8 kBq/ml
Drug uptake (Hippocampus [24]): 12.16 kBq/ml
Drug uptake [25]: 11.33 kBq/ml
Drug uptake [26]: 11.95 kBq/ml
Drug uptake [27]: 57.39 kBq/ml
Drug uptake (Hippocampus [28]): 12.1253 kBq/ml
Drug uptake [29]: 11.74 kBq/ml
Drug uptake (Hippocampus [30]): 11.5929 kBq/ml
Drug uptake (Striatum [31]): 11.39 kBq/ml
Drug uptake (Hippocampus [32]): 10.64 kBq/ml
Drug uptake [33]: 57.02 kBq/ml
Drug uptake [34]: 10.6 kBq/ml
Drug uptake [35]: 10.45 kBq/ml
Drug uptake [36]: 9.036 kBq/ml
Drug uptake [37]: 8.418 kBq/ml
Drug uptake [38]: 7.481 kBq/ml
Drug uptake (Striatum [39]): 9.576 kBq/ml
Drug uptake (Hippocampus [40]): 8.159 kBq/ml
Drug uptake (Striatum [41]): 31.7 kBq/ml
Drug uptake [42]: 55.05 kBq/ml
Drug uptake (Striatum [43]): 9.016 kBq/ml
Drug uptake [44]: 8.18 kBq/ml
Drug uptake (Striatum [45]): 20.6138 kBq/ml
